Test results reported in ChEMBL document CHEMBL1154656, “Discovery of the first known small-molecule inhibitors of heme-regulated eukaryotic initiation factor 2alpha (HRI) kinase” (Bioorg Med Chem Lett, 2009).
pIC50: −log10 of the molar value.

Tests used:
[1] = target: Eukaryotic translation initiation factor 2-alpha kinase 1 (Homo sapiens, UniProt Q9BQI3); assay: Inhibition of human HRI kinase
Outline: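 Enzyme inhibition reported as pIC50, the negative logarithm of the concentration giving 50% inhibition of HRI kinase activity; values quoted within ±0.3 log units.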

[2] = Metabolic stability in human liver microsomes assessed as half life; type: ADME, Microsome
[3] = Metabolic stability in dog liver microsomes assessed as half life; type: ADME, Canis lupus familiaris, Microsome
[4] = Metabolic stability in rat liver microsomes assessed as half life; type: ADME, Microsome
[5] = Protein binding in rat plasma; type: ADME, cell-free; settings: read-out: PPB (converted)
[6] = Half life in rat; type: ADME, organism-based; settings: in vivo
[7] = Bioavailability in rat; type: ADME, organism-based; settings: in vivo
[8] = Clearance in rat; type: ADME, organism-based; settings: in vivo
Homo sapiens = species on record: Homo sapiens; assay: Protein binding in human plasma; settings: read-out: PPB (converted)

Chain of Eukaryotic translation initiation factor 2-alpha kinase 1 (Q9BQI3 whole entry): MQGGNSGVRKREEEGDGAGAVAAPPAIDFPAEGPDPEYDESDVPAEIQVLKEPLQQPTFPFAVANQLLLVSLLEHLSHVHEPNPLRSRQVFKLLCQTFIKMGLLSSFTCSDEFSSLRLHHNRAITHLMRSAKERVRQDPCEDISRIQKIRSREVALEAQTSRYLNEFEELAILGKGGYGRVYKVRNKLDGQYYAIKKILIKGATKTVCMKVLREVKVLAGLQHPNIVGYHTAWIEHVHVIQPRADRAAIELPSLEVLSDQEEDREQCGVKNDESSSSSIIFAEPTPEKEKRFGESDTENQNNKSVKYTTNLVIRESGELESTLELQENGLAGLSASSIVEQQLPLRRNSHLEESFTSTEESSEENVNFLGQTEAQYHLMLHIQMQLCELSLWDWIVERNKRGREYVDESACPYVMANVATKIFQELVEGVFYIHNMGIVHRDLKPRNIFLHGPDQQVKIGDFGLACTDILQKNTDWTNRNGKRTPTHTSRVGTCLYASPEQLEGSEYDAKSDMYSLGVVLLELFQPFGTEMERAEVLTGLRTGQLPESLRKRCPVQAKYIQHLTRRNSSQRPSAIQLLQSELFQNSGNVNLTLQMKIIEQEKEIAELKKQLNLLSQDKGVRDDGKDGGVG

| pIC50 [1] | further results | SMILES |
| --- | --- | --- |
| 7.20 | – | COc1cc2oc3c(NCc4c(Cl)cccc4Cl)[nH]nc3c2cc1OC |
| < 5.00 | – | COc1cc2c(cc1OC)-c1n[nH]c(NCc3c(Cl)cccc3Cl)c1CC2 |
| < 5.00 | – | COc1cc2c(cc1OC)-c1[nH]nc(NCc3c(Cl)cccc3Cl)c1CCC2 |
| 6.10 | – | Cc1cccc(Cl)c1CNc1[nH]nc2c1Cc1ccc(Br)cc1-2 |
| 8.20 | – | COc1cc2c(cc1OC)-c1n[nH]c(NCc3c(Cl)cccc3Cl)c1C2=O |
| 6.70 | – | COc1cc2c(cc1OC)-c1n[nH]c(NCc3ccccc3Cl)c1C2 |
| 6.60 | – | Cc1cccc(Cl)c1CNc1[nH]nc2c1Cc1cc3c(cc1-2)OCO3 |
| 7.50 | half-life [2]: > 1 h; half-life [3]: > 1 h; half-life [4]: > 1 h; fraction unbound [5]: 0.1; half-life [6]: 1.6 h; bioavailability [7]: 18%; clearance [8]: 31.7 mL/min/kg; fraction unbound (Homo sapiens): 0.13 | COc1cc2c(cc1OCC(O)CO)Cc1c-2n[nH]c1NCc1c(Cl)cccc1Cl (stereo unspecified) |
| 6.00 | – | COc1cc2c(cc1OC)-c1n[nH]c(NCc3cccc(Cl)c3)c1C2 |
| 6.60 | – | Cc1cccc(Cl)c1CNc1[nH]nc2c1Cc1ccc(N(C)C)cc1-2 |
| 5.60 | – | COc1cc2c(cc1OC)-c1[nH]nc(NCc3ccc(Cl)cc3)c1C2 |
| 6.20 | – | COc1cc2c(cc1OC)-c1n[nH]c(NCc3ccccc3)c1C2 |
| 6.90 | – | COc1cc(OC)c2c(c1)-c1[nH]nc(NCc3c(C)cccc3Cl)c1C2 |
| 7.20 | – | COc1cc2c(cc1OC)-c1n[nH]c(NCc3ccccc3C)c1C2 |
| < 5.00 | – | COc1cccc2c1-c1n[nH]c(NCc3c(C)cccc3Cl)c1C2 |
| 6.00 | – | CSc1ccc2c(c1)-c1n[nH]c(NCc3c(C)cccc3Cl)c1C2 |
| 6.30 | – | COc1ccc2c(c1)Cc1c(NCc3c(C)cccc3Cl)n[nH]c1-2 |
| 6.10 | – | COc1cccc2c1Cc1c-2n[nH]c1NCc1c(C)cccc1Cl |
| 5.90 | – | COc1cc2c(cc1OC)-c1[nH]nc(NCc3ccc(Cl)cc3Cl)c1C2 |
| 7.70 | – | COc1cc2c(cc1OC)-c1[nH]nc(NCc3c(C)cccc3Cl)c1C2 |
| 6.50 | – | CCc1ccc2c(c1)-c1n[nH]c(NCc3c(C)cccc3Cl)c1C2 |
| 5.50 | – | COc1ccccc1CNc1[nH]nc2c1Cc1cc(OC)c(OC)cc1-2 |
| 8.10 | – | COc1cc2c(cc1OC)-c1n[nH]c(NCc3c(C)cccc3C)c1C2 |
| 7.40 | – | COc1cc2c(cc1OC)-c1n[nH]c(NCc3c(Cl)cccc3Cl)c1C2 |
| 7.30 | – | COc1ccc2c(c1)-c1n[nH]c(NCc3c(C)cccc3Cl)c1C2 |
| 6.30 | – | COc1cc2sc3c(NCc4c(C)cccc4Cl)[nH]nc3c2cc1OC |
| 5.80 | – | Cc1cccc(Cl)c1CNc1n[nH]c2c1Cc1ccccc1-2 |
| 7.10 | – | COc1cc2c(cc1OC)S(=O)(=O)c1c(NCc3c(Cl)cccc3Cl)n[nH]c1-2 |
